{"source": "ChEMBL document CHEMBL5678810", "key": {"[1]": {"biological_target": "Leucine-rich repeat serine/threonine-protein kinase 2 (Homo sapiens) (UniProt Q5S007)", "experiment": "Inhibition of wildtype GFP-tagged LRRK2 phosphorylation at Ser910 residue (unknown origin) transfected in HEK293 cells upto 3 uM incubated for 90 mins by immunoblot analysis", "format": "cell-based"}, "[2]": {"test_system": "Leucine-rich repeat serine/threonine-protein kinase 2 (Homo sapiens), Q5S007 [A2016T]", "experiment": "Inhibition of drug-resistant GFP-tagged LRRK2 A2016T mutant phosphorylation at Ser935 residue (unknown origin) transfected in HEK293 cells upto 3 uM incubated for 90 mins by immunoblot analysis", "format": "cell-based", "summary_of_the_method": "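HEK293 cells stably expressing GFP-LRRK2 variants, grown in DMEM with 10% FBS, 2 mM glutamine and penicillin/streptomycin. Compound added from DMSO stock (final DMSO ≤1%) at increasing concentrations for 90 min, DMSO control. Cells were PBS-washed and lysed in Triton X-100 lysis buffer. Lysates were run on 8% SDS-PAGE and immunoblotted with rabbit monoclonals against pSer910, pSer935 and total LRRK2.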"}, "[3]": {"test_system": "Epidermal growth factor receptor (Homo sapiens), P00533 [UNDEFINED MUTATION]", "sequence (P00533 whole entry, looked up, stated change not applied, the tested form may be a part)": "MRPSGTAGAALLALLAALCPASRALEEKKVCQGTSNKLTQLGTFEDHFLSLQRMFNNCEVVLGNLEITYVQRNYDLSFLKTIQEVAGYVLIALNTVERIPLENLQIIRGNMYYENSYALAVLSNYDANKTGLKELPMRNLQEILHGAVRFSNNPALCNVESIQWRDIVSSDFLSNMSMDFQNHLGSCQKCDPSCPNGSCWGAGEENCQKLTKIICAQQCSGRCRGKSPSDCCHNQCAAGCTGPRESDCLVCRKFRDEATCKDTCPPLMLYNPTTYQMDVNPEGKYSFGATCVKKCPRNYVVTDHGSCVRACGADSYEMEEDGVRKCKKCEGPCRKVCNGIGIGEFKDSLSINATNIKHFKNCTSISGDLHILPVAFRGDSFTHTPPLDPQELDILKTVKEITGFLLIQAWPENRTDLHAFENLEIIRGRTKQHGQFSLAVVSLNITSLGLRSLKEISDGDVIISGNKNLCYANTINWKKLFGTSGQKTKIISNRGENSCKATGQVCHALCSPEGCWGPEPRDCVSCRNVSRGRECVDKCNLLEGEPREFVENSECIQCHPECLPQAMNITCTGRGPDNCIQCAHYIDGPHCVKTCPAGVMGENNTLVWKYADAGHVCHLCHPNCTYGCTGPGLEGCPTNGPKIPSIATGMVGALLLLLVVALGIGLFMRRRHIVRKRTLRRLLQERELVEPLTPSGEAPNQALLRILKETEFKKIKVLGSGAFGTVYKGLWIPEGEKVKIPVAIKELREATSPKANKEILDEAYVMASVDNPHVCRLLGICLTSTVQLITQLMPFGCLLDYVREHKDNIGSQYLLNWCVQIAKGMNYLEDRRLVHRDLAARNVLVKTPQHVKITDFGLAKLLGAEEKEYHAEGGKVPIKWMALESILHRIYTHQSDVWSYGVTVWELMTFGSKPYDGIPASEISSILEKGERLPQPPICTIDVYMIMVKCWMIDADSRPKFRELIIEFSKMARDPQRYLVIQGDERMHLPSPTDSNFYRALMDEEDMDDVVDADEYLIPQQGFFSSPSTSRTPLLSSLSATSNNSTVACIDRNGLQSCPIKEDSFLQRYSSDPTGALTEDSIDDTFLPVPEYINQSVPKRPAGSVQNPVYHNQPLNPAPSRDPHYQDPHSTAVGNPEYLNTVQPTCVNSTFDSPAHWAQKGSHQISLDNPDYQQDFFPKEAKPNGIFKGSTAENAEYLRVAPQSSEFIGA", "experiment": "Inhibition of T7 bacteriophage fused human EGFR L747/S752del/P753S mutant at 10 uM by KINOMEscan analysis relative to control; values are per cent of control"}, "[4]": {"biological_target": "Tyrosine-protein kinase JAK1 (Homo sapiens) (UniProt P23458)", "experiment": "Inhibition of T7 bacteriophage fused human JAK1 JH1catalytic domain at 10 uM by KINOMEscan analysis relative to control"}, "[5]": {"biological_target": "Serine/threonine-protein kinase pim-1 (Homo sapiens) (UniProt P11309)", "sequence (P11309 whole entry, looked up, the tested form may be a part)": "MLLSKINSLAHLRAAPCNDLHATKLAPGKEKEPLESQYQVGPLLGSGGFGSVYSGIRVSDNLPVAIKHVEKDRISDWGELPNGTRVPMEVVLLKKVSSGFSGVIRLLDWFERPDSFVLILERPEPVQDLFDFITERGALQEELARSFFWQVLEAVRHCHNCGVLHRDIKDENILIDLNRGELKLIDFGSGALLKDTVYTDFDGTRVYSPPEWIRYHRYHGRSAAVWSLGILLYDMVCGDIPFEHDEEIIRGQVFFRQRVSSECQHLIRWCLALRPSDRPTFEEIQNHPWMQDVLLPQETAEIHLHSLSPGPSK", "experiment": "Inhibition of T7 bacteriophage fused human PIM1 at 10 uM by KINOMEscan analysis relative to control"}, "[6]": {"biological_target": "Ephrin type-A receptor 5 (Homo sapiens) (UniProt P54756)", "experiment": "Inhibition of T7 bacteriophage fused human EPHA5 at 10 uM by KINOMEscan analysis relative to control; values are per cent of control"}, "[7]": {"biological_target": "Serine/threonine-protein kinase Nek4 (Homo sapiens) (UniProt P51957)", "experiment": "Inhibition of T7 bacteriophage fused human NEK4 at 10 uM by KINOMEscan analysis relative to control; values are per cent of control"}, "[8]": {"biological_target": "Serine/threonine-protein kinase Nek11 (Homo sapiens) (UniProt Q8NG66)", "experiment": "Inhibition of T7 bacteriophage fused human NEK11 at 10 uM by KINOMEscan analysis relative to control"}, "[9]": {"biological_target": "Serine/threonine-protein kinase pim-3 (Homo sapiens) (UniProt Q86V86)", "experiment": "Inhibition of T7 bacteriophage fused human PIM3 at 10 uM by KINOMEscan analysis relative to control"}, "[10]": {"biological_target": "Serine/threonine-protein kinase SBK1 (Homo sapiens) (UniProt Q52WX2)", "sequence (Q52WX2 whole entry, the tested form may be a part)": "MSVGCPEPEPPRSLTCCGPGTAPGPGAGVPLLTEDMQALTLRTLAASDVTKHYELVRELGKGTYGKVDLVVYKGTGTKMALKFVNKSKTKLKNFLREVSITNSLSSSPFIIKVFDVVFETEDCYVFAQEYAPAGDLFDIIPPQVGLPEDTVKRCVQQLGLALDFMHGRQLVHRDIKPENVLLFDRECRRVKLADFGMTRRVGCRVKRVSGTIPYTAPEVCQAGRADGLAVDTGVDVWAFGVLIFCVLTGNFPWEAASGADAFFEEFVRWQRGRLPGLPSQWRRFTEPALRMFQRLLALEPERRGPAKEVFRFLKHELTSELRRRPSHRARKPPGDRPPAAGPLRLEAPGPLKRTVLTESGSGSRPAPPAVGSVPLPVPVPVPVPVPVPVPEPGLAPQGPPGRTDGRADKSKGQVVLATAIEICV", "experiment": "Inhibition of T7 bacteriophage fused human SBK1 at 10 uM by KINOMEscan analysis relative to control"}, "[11]": {"biological_target": "Serine/threonine-protein kinase PLK4 (Homo sapiens) (UniProt O00444)", "experiment": "Inhibition of T7 bacteriophage fused human PLK4 at 10 uM by KINOMEscan analysis relative to control"}, "[12]": {"biological_target": "Serine/threonine-protein kinase RIO2 (Homo sapiens) (UniProt Q9BVS4)", "experiment": "Inhibition of T7 bacteriophage fused human RIOK2 at 10 uM by KINOMEscan analysis relative to control"}, "[13]": {"biological_target": "Serine/threonine-protein kinase DCLK1 (Homo sapiens) (UniProt O15075)", "sequence (O15075 whole entry, the tested form may be a part)": "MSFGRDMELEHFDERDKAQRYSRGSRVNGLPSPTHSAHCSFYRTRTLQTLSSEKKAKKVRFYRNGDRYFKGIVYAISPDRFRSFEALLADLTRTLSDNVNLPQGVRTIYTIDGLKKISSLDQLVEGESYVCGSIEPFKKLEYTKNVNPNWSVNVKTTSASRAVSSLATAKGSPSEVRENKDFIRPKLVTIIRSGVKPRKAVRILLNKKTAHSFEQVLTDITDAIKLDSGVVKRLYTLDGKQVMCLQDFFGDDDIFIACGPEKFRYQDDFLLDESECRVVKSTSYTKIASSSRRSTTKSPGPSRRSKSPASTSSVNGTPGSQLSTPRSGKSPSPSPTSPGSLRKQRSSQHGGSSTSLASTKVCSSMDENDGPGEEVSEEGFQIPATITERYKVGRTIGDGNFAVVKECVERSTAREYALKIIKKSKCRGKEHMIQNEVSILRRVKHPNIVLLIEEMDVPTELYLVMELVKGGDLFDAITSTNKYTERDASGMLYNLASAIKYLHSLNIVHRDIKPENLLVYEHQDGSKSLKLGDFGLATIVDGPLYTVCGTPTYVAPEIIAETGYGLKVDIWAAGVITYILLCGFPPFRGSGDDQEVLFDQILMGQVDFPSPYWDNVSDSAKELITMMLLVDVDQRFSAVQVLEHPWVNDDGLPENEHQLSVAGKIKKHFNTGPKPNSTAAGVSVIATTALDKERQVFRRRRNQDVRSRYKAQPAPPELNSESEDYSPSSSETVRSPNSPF", "experiment": "Inhibition of T7 bacteriophage fused human DCAMKL1 at 10 uM by KINOMEscan analysis relative to control; values are per cent of control"}, "[14]": {"biological_target": "BMP-2-inducible protein kinase (Homo sapiens) (UniProt Q9NSY1)", "sequence (Q9NSY1 whole entry, looked up, the tested form may be a part)": "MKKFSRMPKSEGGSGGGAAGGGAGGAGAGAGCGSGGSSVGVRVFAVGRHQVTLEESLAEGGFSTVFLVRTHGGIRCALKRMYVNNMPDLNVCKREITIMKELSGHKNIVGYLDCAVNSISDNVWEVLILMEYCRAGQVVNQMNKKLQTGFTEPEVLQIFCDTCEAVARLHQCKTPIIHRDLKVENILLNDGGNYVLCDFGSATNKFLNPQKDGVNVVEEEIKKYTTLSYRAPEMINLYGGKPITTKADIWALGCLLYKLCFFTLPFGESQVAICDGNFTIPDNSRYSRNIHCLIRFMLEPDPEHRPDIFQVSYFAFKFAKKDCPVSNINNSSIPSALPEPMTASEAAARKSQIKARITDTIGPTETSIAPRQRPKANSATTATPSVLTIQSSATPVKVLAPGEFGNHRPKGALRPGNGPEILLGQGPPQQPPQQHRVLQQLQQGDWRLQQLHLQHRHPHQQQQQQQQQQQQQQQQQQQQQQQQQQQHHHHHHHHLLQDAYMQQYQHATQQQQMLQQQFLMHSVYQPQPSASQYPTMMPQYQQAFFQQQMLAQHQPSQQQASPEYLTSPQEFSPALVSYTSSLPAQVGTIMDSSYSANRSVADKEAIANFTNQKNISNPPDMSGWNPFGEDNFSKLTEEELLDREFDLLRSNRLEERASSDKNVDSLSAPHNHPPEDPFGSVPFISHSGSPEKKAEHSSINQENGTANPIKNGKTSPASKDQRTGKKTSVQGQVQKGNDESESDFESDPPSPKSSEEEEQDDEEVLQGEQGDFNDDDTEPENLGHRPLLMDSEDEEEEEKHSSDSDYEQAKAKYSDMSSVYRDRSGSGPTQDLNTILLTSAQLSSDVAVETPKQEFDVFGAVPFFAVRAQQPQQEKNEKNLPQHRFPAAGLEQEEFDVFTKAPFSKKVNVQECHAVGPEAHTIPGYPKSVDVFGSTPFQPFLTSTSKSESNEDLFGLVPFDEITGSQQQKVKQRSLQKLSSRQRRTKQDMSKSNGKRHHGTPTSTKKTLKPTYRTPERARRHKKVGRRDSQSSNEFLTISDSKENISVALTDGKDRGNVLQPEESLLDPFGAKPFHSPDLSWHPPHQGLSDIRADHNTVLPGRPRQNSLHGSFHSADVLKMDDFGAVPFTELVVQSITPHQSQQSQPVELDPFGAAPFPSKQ", "experiment": "Inhibition of T7 bacteriophage fused human BIKE at 10 uM by KINOMEscan analysis relative to control"}, "[15]": {"test_system": "Epidermal growth factor receptor (Homo sapiens), P00533 [UNDEFINED MUTATION]", "experiment": "Inhibition of T7 bacteriophage fused human EGFR L747/E749del/A750P mutant at 10 uM by KINOMEscan analysis relative to control; values are per cent of control"}, "[16]": {"biological_target": "Phosphatidylinositol 4,5-bisphosphate 3-kinase catalytic subunit delta isoform (Homo sapiens) (UniProt O00329)", "experiment": "Inhibition of T7 bacteriophage fused human PIK3CD at 10 uM by KINOMEscan analysis relative to control"}, "[17]": {"biological_target": "Ephrin type-B receptor 2 (Homo sapiens) (UniProt P29323)", "experiment": "Inhibition of T7 bacteriophage fused human EPHB2 at 10 uM by KINOMEscan analysis relative to control"}, "[18]": {"biological_target": "Serine/threonine-protein kinase NIM1 (Homo sapiens) (UniProt Q8IY84)", "experiment": "Inhibition of T7 bacteriophage fused human NIM1 at 10 uM by KINOMEscan analysis relative to control"}, "[19]": {"biological_target": "Protein kinase C iota type (Homo sapiens) (UniProt P41743)", "experiment": "Inhibition of T7 bacteriophage fused human PRKCI at 10 uM by KINOMEscan analysis relative to control"}, "[20]": {"biological_target": "Serine/threonine-protein kinase Nek6 (Homo sapiens) (UniProt Q9HC98)", "experiment": "Inhibition of T7 bacteriophage fused human NEK6 at 10 uM by KINOMEscan analysis relative to control"}, "[21]": {"biological_target": "Cyclin-dependent kinase 3 (Homo sapiens) (UniProt Q00526)", "experiment": "Inhibition of T7 bacteriophage fused human CDK3 at 10 uM by KINOMEscan analysis relative to control"}, "[22]": {"biological_target": "Focal adhesion kinase 1 (Homo sapiens) (UniProt Q05397)", "sequence (Q05397 2-1052 limits assumed)": "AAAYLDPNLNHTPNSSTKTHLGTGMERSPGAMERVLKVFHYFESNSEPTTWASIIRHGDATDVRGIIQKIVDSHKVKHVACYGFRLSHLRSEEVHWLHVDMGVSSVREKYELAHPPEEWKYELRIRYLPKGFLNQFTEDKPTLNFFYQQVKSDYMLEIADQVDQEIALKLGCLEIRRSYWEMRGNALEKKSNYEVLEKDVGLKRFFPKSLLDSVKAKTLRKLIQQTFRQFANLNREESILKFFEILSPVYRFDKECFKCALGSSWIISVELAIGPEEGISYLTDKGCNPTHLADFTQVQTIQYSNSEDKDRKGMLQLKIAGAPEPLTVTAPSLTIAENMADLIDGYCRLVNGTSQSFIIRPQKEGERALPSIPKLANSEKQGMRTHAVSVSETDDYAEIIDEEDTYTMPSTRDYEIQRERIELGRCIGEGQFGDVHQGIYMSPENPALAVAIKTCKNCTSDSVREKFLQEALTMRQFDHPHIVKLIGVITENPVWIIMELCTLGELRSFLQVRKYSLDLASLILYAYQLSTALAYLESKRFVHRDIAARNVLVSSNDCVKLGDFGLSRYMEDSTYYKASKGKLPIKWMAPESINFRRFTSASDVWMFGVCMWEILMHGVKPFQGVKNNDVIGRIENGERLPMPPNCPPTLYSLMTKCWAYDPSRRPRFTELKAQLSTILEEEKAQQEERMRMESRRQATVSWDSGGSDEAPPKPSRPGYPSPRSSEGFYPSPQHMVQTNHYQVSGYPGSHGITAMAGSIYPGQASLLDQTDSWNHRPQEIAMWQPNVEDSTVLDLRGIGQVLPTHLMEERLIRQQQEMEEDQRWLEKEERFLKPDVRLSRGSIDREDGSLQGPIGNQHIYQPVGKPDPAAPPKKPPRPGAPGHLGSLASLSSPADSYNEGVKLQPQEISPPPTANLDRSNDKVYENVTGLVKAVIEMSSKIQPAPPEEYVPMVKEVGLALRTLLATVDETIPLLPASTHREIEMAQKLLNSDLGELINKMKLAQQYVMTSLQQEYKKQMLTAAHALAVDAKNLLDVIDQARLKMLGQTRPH", "experiment": "Inhibition of T7 bacteriophage fused human FAK at 10 uM by KINOMEscan analysis relative to control; values are per cent of control"}, "[23]": {"biological_target": "Mitogen-activated protein kinase kinase kinase kinase 3 (Homo sapiens) (UniProt Q8IVH8)", "experiment": "Inhibition of T7 bacteriophage fused human MAP4K3 at 10 uM by KINOMEscan analysis relative to control; values are per cent of control"}, "[24]": {"biological_target": "Mitogen-activated protein kinase kinase kinase 13 (Homo sapiens) (UniProt O43283)", "experiment": "Inhibition of T7 bacteriophage fused human LZK at 10 uM by KINOMEscan analysis relative to control"}, "[25]": {"biological_target": "Phosphatidylinositol 4-phosphate 5-kinase type-1 alpha (Homo sapiens) (UniProt Q99755)", "experiment": "Inhibition of T7 bacteriophage fused human PIP5K1A at 10 uM by KINOMEscan analysis relative to control"}, "[26]": {"biological_target": "Tyrosine-protein kinase Mer (Homo sapiens) (UniProt Q12866)", "experiment": "Inhibition of T7 bacteriophage fused human MERTK at 10 uM by KINOMEscan analysis relative to control"}, "[27]": {"biological_target": "Bone morphogenetic protein receptor type-1B (Homo sapiens) (UniProt O00238)", "experiment": "Inhibition of T7 bacteriophage fused human BMPR1B at 10 uM by KINOMEscan analysis relative to control"}}, "note": "The source made the active and inactive calls. The calls are words filed in the database; no cut-off is given here.", "data": [{"smiles": "CCOc1cc(C(=O)N2CCC(N3CCN(C)CC3)CC2)ccc1Nc1ncc2c(n1)N(C1CCCC1)c1ccccc1C(=O)N2C", "values": [{"measurement": "inhibition", "setting": "[1]", "result": "inactive"}, {"measurement": "inhibition", "setting": "[2]", "result": "inactive"}]}, {"smiles": "COc1cc(N2CCC(N3CCN(C)CC3)CC2)ccc1Nc1ncc2c(n1)N(C)c1ccccc1C(=O)N2C", "values": [{"measurement": "residual activity", "setting": "[3]", "result": 84, "unit": "%"}, {"measurement": "inhibition", "setting": "[4]", "result": 100, "unit": "%"}, {"measurement": "inhibition", "setting": "[5]", "result": 100, "unit": "%"}, {"measurement": "residual activity", "setting": "[6]", "result": 95, "unit": "%"}, {"measurement": "residual activity", "setting": "[7]", "result": 95, "unit": "%"}, {"measurement": "inhibition", "setting": "[8]", "result": 100, "unit": "%"}, {"measurement": "inhibition", "setting": "[9]", "result": 88, "unit": "%"}, {"measurement": "inhibition", "setting": "[10]", "result": 100, "unit": "%"}, {"measurement": "inhibition", "setting": "[11]", "result": 0, "unit": "%"}, {"measurement": "inhibition", "setting": "[12]", "result": 100, "unit": "%"}, {"measurement": "residual activity", "setting": "[13]", "result": 4.2, "unit": "%"}, {"measurement": "inhibition", "setting": "[14]", "result": 100, "unit": "%"}, {"measurement": "residual activity", "setting": "[15]", "result": 78, "unit": "%"}, {"measurement": "inhibition", "setting": "[16]", "result": 62, "unit": "%"}, {"measurement": "inhibition", "setting": "[17]", "result": 100, "unit": "%"}, {"measurement": "inhibition", "setting": "[18]", "result": 100, "unit": "%"}, {"measurement": "inhibition", "setting": "[19]", "result": 100, "unit": "%"}, {"measurement": "inhibition", "setting": "[20]", "result": 76, "unit": "%"}, {"measurement": "inhibition", "setting": "[21]", "result": 100, "unit": "%"}, {"measurement": "residual activity", "setting": "[22]", "result": 34, "unit": "%"}, {"measurement": "residual activity", "setting": "[23]", "result": 71, "unit": "%"}, {"measurement": "inhibition", "setting": "[24]", "result": 100, "unit": "%"}, {"measurement": "inhibition", "setting": "[25]", "result": 90, "unit": "%"}, {"measurement": "inhibition", "setting": "[26]", "result": 100, "unit": "%"}, {"measurement": "inhibition", "setting": "[27]", "result": 76, "unit": "%"}]}]}
